Non-standard residues stand in square brackets, D forms with d. Residues, ends and D or L forms follow the SMILES beside them. aThr = C[C@H](O)[C@H](N)C(=O)O
How the values were obtained:
[1] = Relative dissociation constant evaluated against mouse Ribonucleotide Reductase (RR)
In short: (§1)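 Competition of free ligand with column-bound FTLDADF (Sepharose mixed ~60:40 with underivatized Sepharose) for mouse R1. mR1 (4.4 μM) premixed with ligand (typically 100 μM) in 50 mM Tris pH 8.5, 10 mM DTT, 100 μM dTTP, held 30 min on spin column, then centrifuged. Eluted R1 measured by Bradford assay, duplicates; Kd derived from elution versus no-ligand control, expressed relative to AcFTLDADF standard.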

[2] = Relative binding affinity evaluated against mouse Ribonucleotide Reductase (RR); in short: as §1

Row | SMILES | Relative Kd [1] | Relative Ki [2]
1 | CC(=O)N[C@H](C(=O)N[C@H](C(=O)N[C@@H](CC(C)C)C(=O)N[C@@H](CC(=O)O)C(=O)N[C@@H](C)C(=O)N[C@@H](CC(=O)O)C(=O)N[C@@H](Cc1ccccc1)C(=O)O)[C@H](C)O)C(C)C | > 30 | –
2 | CC(=O)N[C@@H](Cc1ccccc1)C(=O)N[C@H](C(=O)N[C@@H](CC(C)C)C(=O)N[C@@H](CC(=O)O)C(=O)N[C@@H](C)C(=O)N[C@@H](CC(=O)O)C(=O)N[C@@H](Cc1ccc(C)cc1)C(=O)O)[C@H](C)O | 4.7 | –
3 | CC(=O)N[C@@H](Cc1ccccc1)C(=O)N[C@H](C(=O)N[C@@H](CC(C)C)C(=O)N[C@@H](CC(=O)O)C(=O)N[C@@H](C)C(=O)N[C@@H](CC(=O)O)C(=O)N[C@@H](Cc1ccccc1O)C(=O)O)[C@H](C)O | 26 | –
4 | CCCC(=O)N[C@@H](Cc1ccccc1)C(=O)N[C@H](C(=O)N[C@@H](CC(C)C)C(=O)N[C@@H](CC(=O)O)C(=O)N[C@@H](C)C(=O)N[C@@H](CC(=O)O)C(=O)N[C@@H](Cc1ccccc1)C(=O)O)[C@H](C)O | 1 | –
5 | CC(C)C[C@H](NC(=O)[C@@H](NC(=O)[C@H](Cc1ccccc1)NC(=O)Cc1ccccc1)[C@H](C)O)C(=O)N[C@@H](CC(=O)O)C(=O)N[C@@H](C)C(=O)N[C@@H](CC(=O)O)C(=O)N[C@@H](Cc1ccccc1)C(=O)O | 0.8 | –
6 | CC(=O)N[C@@H](Cc1ccccc1)C(=O)N[C@H](C(=O)N[C@@H](CC(C)C)C(=O)N[C@@H](CC(=O)O)C(=O)N[C@@H](C)C(=O)N[C@@H](CC(=O)O)C(=O)N[C@@H](Cc1ccc([N+](=O)[O-])cc1)C(=O)O)[C@H](C)O | > 30 | –
7 | COc1ccc(C[C@H](NC(=O)[C@H](CC(=O)O)NC(=O)[C@H](C)NC(=O)[C@H](CC(=O)O)NC(=O)[C@H](CC(C)C)NC(=O)[C@@H](NC(=O)[C@H](Cc2ccccc2)NC(C)=O)[C@H](C)O)C(=O)O)cc1 | 16 | –
8 | CC(C)C[C@H](NC(=O)[C@@H](NC(=O)[C@H](Cc1ccccc1)NC(=O)OCC1c2ccccc2-c2ccccc21)[C@H](C)O)C(=O)N[C@@H](CC(=O)O)C(=O)N[C@@H](C)C(=O)N[C@@H](CC(=O)O)C(=O)N[C@@H](Cc1ccccc1)C(=O)O | 1.4 | –
9 | CC(=O)N[C@@H](Cc1ccccc1)C(=O)N[C@H](C(=O)N[C@@H](CC(C)C)C(=O)N[C@@H](CC(=O)O)C(=O)N[C@@H](C)C(=O)N[C@@H](CC(=O)O)C(=O)N[C@@H](Cc1c[nH]cn1)C(=O)O)[C@H](C)O | 29 | > 20
10 | CC(=O)N[C@@H](Cc1ccccc1)C(=O)N[C@H](C(=O)N[C@@H](CC(C)C)C(=O)N[C@@H](CC(=O)O)C(=O)N[C@@H](C)C(=O)N[C@@H](CC(=O)O)C(=O)N[C@@H](Cc1ccccc1)C(N)=O)[C@H](C)O | > 30 | –
11 | CC(C)C[C@H](NC(=O)[C@@H](NC(=O)[C@H](Cc1ccccc1)NC=O)[C@H](C)O)C(=O)N[C@@H](CC(=O)O)C(=O)N[C@@H](C)C(=O)N[C@@H](CC(=O)O)C(=O)N[C@@H](Cc1ccccc1)C(=O)O | 2.4 | –
12 | CC(=O)N[C@@H](Cc1ccccc1)C(=O)N[C@H](C(=O)N[C@@H](CC(C)C)C(=O)N[C@@H](CC(=O)O)C(=O)N[C@@H](C)C(=O)N[C@@H](CC(=O)O)C(=O)N[C@H](C(=O)O)c1ccccc1)[C@H](C)O | 24 | –
13 | CC(=O)N[C@@H](Cc1ccccc1)C(=O)N[C@H](C(=O)N[C@@H](CC(C)C)C(=O)N[C@@H](CC(=O)O)C(=O)N[C@@H](C)C(=O)N[C@@H](CC(=O)O)C(=O)N[C@@H](CC(C)C)C(=O)O)[C@H](C)O (Ac-F[aThr]LDADL-OH) | – | > 35
14 | CCC(=O)N[C@@H](Cc1ccccc1)C(=O)N[C@H](C(=O)N[C@@H](CC(C)C)C(=O)N[C@@H](CC(=O)O)C(=O)N[C@@H](C)C(=O)N[C@@H](CC(=O)O)C(=O)N[C@@H](Cc1ccccc1)C(=O)O)[C@H](C)O | 6.3 | –
15 | CC(=O)N[C@@H](Cc1ccccc1)C(=O)N[C@H](C(=O)N[C@@H](CC(C)C)C(=O)N[C@@H](CC(=O)O)C(=O)N[C@@H](C)C(=O)N[C@@H](CC(=O)O)C(=O)N[C@@H](Cc1ccc(O)cc1)C(=O)O)[C@H](C)O | 24 | –
16 | CC(=O)N[C@@H](Cc1ccccc1)C(=O)N[C@H](C(=O)N[C@@H](CC(C)C)C(=O)N[C@@H](CC(=O)O)C(=O)N[C@@H](C)C(=O)N[C@@H](CC(=O)O)C(=O)N[C@@H](Cc1ccc(Cl)cc1)C(=O)O)[C@H](C)O | 3.1 | 3.2
17 | CC(C)C[C@H](NC(=O)[C@@H](NC(=O)[C@H](Cc1ccccc1)NC(=O)c1ccnc(-c2cc(C(=O)O)ccn2)c1)[C@H](C)O)C(=O)N[C@@H](CC(=O)O)C(=O)N[C@@H](C)C(=O)N[C@@H](CC(=O)O)C(=O)N[C@@H](Cc1ccccc1)C(=O)O | 0.6 | –
18 | CC(=O)N[C@H](C(=O)N[C@H](C(=O)N[C@@H](CC(C)C)C(=O)N[C@@H](CC(=O)O)C(=O)N[C@@H](C)C(=O)N[C@@H](CC(=O)O)C(=O)N[C@@H](Cc1ccccc1)C(=O)O)[C@H](C)O)c1ccccc1 | 6.6 | –
19 | CC(=O)N[C@@H](C)C(=O)N[C@H](C(=O)N[C@@H](CC(C)C)C(=O)N[C@@H](CC(=O)O)C(=O)N[C@@H](C)C(=O)N[C@@H](CC(=O)O)C(=O)N[C@@H](Cc1ccccc1)C(=O)O)[C@H](C)O | > 30 | –

Row | SMILES | Relative Kd [1] | Relative Ki [2]
20 | CC(=O)N[C@@H](Cc1ccccc1)C(=O)N[C@H](C(=O)N[C@@H](CC(C)C)C(=O)N[C@@H](CC(=O)O)C(=O)N[C@@H](C)C(=O)N[C@@H](CC(=O)O)C(=O)N[C@@H](Cc1ccccc1F)C(=O)O)[C@H](C)O | 2 | –
21 | COc1ccccc1C[C@H](NC(=O)[C@H](CC(=O)O)NC(=O)[C@H](C)NC(=O)[C@H](CC(=O)O)NC(=O)[C@H](CC(C)C)NC(=O)[C@@H](NC(=O)[C@H](Cc1ccccc1)NC(C)=O)[C@H](C)O)C(=O)O | > 30 | –
22 | CC(=O)N[C@@H](Cc1ccccc1)C(=O)N[C@H](C(=O)N[C@@H](CC(C)C)C(=O)N[C@@H](CC(=O)O)C(=O)N[C@@H](C)C(=O)N[C@@H](CC(=O)O)C(=O)N[C@H](Cc1ccccc1)C(=O)O)[C@H](C)O | 8.6 | –
23 | CC(C)C[C@H](NC(=O)[C@@H](NC(=O)[C@H](Cc1ccccc1)NC(=O)Cc1ccc([N+](=O)[O-])cc1)[C@H](C)O)C(=O)N[C@@H](CC(=O)O)C(=O)N[C@@H](C)C(=O)N[C@@H](CC(=O)O)C(=O)N[C@@H](Cc1ccccc1)C(=O)O | 0.8 | –
24 | CC(=O)N[C@@H](Cc1ccccc1)C(=O)N[C@H](C(=O)N[C@@H](CC(C)C)C(=O)N[C@@H](CC(=O)O)C(=O)N[C@@H](C)C(=O)N[C@@H](CC(=O)O)C(=O)N[C@@H](Cc1c(F)c(F)c(F)c(F)c1F)C(=O)O)[C@H](C)O | 16 | –
25 | CC(=O)N[C@@H](Cc1ccccc1)C(=O)N[C@H](C(=O)N[C@@H](CC(C)C)C(=O)N[C@@H](CC(=O)O)C(=O)N[C@@H](C)C(=O)N[C@@H](CC(=O)O)C(=O)N[C@@H](Cc1ccccc1Cl)C(=O)O)[C@H](C)O | 12 | –
26 | COc1ccc(CC(=O)N[C@@H](Cc2ccccc2)C(=O)N[C@H](C(=O)N[C@@H](CC(C)C)C(=O)N[C@@H](CC(=O)O)C(=O)N[C@@H](C)C(=O)N[C@@H](CC(=O)O)C(=O)N[C@@H](Cc2ccccc2)C(=O)O)[C@H](C)O)cc1 | 0.8 | –
27 | CC(=O)N[C@@H](Cc1ccccc1)C(=O)N[C@H](C(=O)N[C@@H](CC(C)C)C(=O)N[C@@H](CC(=O)O)C(=O)N[C@@H](C)C(=O)N[C@@H](CC(=O)O)C(=O)N[C@@H](Cc1ccc(N)cc1)C(=O)O)[C@H](C)O | 23 | –
28 | CC(=O)N[C@@H](Cc1ccccc1)C(=O)N[C@H](C(=O)N[C@@H](CC(C)C)C(=O)N[C@@H](CC(=O)O)C(=O)N[C@@H](C)C(=O)N[C@@H](CC(=O)O)C(=O)N[C@@H](Cc1c[nH]c2ccccc12)C(=O)O)[C@H](C)O | 10 | –
29 | CC(C)C[C@H](NC(=O)[C@@H](NC(=O)[C@@H](N)Cc1ccccc1)[C@H](C)O)C(=O)N[C@@H](CC(=O)O)C(=O)N[C@@H](C)C(=O)N[C@@H](CC(=O)O)C(=O)N[C@@H](Cc1ccccc1)C(=O)O (H-F[aThr]LDADF-OH) | – | > 40
30 | CC(=O)N[C@@H](Cc1ccccc1)C(=O)N[C@H](C(=O)N[C@@H](CC(C)C)C(=O)N[C@@H](CC(=O)O)C(=O)N[C@@H](C)C(=O)N[C@@H](CC(=O)O)C(=O)N[C@@H](CCC(N)=O)C(=O)O)[C@H](C)O | > 30 | –
31 | CC(=O)N[C@@H](Cc1ccccc1)C(=O)N[C@H](C(=O)N[C@@H](CC(C)C)C(=O)N[C@@H](CC(=O)O)C(=O)N[C@@H](C)C(=O)N[C@@H](CC(=O)O)C(=O)N[C@@H](Cc1ccccc1)C(=O)N[C@@H](C)C(=O)N[C@@H](C)C(=O)O)[C@H](C)O (Ac-F[aThr]LDADFAA-OH) | – | > 35
32 | COc1cccc(C[C@H](NC(=O)[C@H](CC(=O)O)NC(=O)[C@H](C)NC(=O)[C@H](CC(=O)O)NC(=O)[C@H](CC(C)C)NC(=O)[C@@H](NC(=O)[C@H](Cc2ccccc2)NC(C)=O)[C@H](C)O)C(=O)O)c1 | 8.2 | –
33 | CC(=O)N[C@@H](Cc1ccc(O)cc1)C(=O)N[C@H](C(=O)N[C@@H](CC(C)C)C(=O)N[C@@H](CC(=O)O)C(=O)N[C@@H](C)C(=O)N[C@@H](CC(=O)O)C(=O)N[C@@H](Cc1ccccc1)C(=O)O)[C@H](C)O | – | 15
34 | CC(=O)N[C@@H](Cc1ccccc1)C(=O)N[C@H](C(=O)N[C@@H](CC(C)C)C(=O)N[C@@H](CC(=O)O)C(=O)N[C@@H](C)C(=O)N[C@@H](CC(=O)O)C(=O)N[C@@H](Cc1cccc(O)c1)C(=O)O)[C@H](C)O | 6.3 | –
35 | CC(=O)N[C@@H](CC(C)C)C(=O)N[C@H](C(=O)N[C@@H](CC(C)C)C(=O)N[C@@H](CC(=O)O)C(=O)N[C@@H](C)C(=O)N[C@@H](CC(=O)O)C(=O)N[C@@H](Cc1ccccc1)C(=O)O)[C@H](C)O (Ac-L[aThr]LDADF-OH) | > 30 | –
36 | CC(C)C[C@H](NC(=O)[C@@H](NC(=O)[C@H](Cc1ccccc1)NC(=O)c1ccccc1)[C@H](C)O)C(=O)N[C@@H](CC(=O)O)C(=O)N[C@@H](C)C(=O)N[C@@H](CC(=O)O)C(=O)N[C@@H](Cc1ccccc1)C(=O)O | 1.9 | –
37 | CC(=O)N[C@@H](Cc1ccccc1)C(=O)N[C@H](C(=O)N[C@@H](CC(C)C)C(=O)N[C@@H](CC(=O)O)C(=O)N[C@@H](C)C(=O)N[C@@H](CC(=O)O)C(=O)N[C@@H](Cc1ccccc1)C(=O)O)[C@H](C)O | 1 | 1

From ChEMBL document CHEMBL1134462, “Toward a rational design of peptide inhibitors of ribonucleotide reductase: structure-function and modeling studies” (J Med Chem, 2001)
